Data published in paper PMC9585582 (ACS Bio & Med Chem Au, 2022).
Where two headings read alike, the source gives them in different places.

How the values were obtained:
[1] = target: albumin; conditions: read-out: Kd for albumin; cited from earlier work
[2] = target: cross-linked microtubules; conditions: cited from earlier work; for Kd: read-out: biochemical Kd; for Ki: read-out: biochemical Ki
[3] = test system: microtubules (taxane binding site) in living HeLa cells; test: Competition binding assay with PB-GABA-Taxol in living HeLa cells; conditions: read-out: cellular Ki; PB-GABA-Taxol 1.5 μM, verapamil 100 μM, 37 °C, 4% FBS, 3 h, 60K cells/well
[4] = test system: microtubule network of HeLa cells; test: Confocal microscopy of HeLa cells expressing mScarlet-α-Tubulin; type: cell-based; conditions: 1 h at 37 °C
Outline: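 HeLa cells transiently transfected to express mScarlet-α-tubulin. Live cells were treated with microtubule modulators for 1 h at 37 °C, and microtubule-network phenotypes were imaged by confocal microscopy.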

[5] = test system: microtubules in living HeLa cells; test: Allosteric modulator assay with PB-GABA-Taxol in living HeLa cells; type: binding; conditions: allosteric modulator model; PB-GABA-Taxol 1.5 μM, verapamil 100 μM, 3 h, 37 °C
[6] = test system: taxane binding site in living cells; conditions: read-out: Ki by confocal microscopy; cited from earlier work
[7] = Cytotoxicity toward HeLa cells after 48 h by flow cytometry; type: cell-based; conditions: human
[8] = target: purified GDP-bound microtubules; conditions: cited from earlier work

CC(=O)O[C@H]1C(=O)[C@@]2(C)[C@H]([C@H](OC(=O)c3ccccc3)[C@]3(O)C[C@H](OC(=O)[C@H](O)[C@@H](NC(=O)c4ccccc4)c4ccccc4)C(C)=C1C3(C)C)[C@]1(OC(C)=O)CO[C@@H]1C[C@@H]2O [paclitaxel]
Kd [1]: 120 nM | Kd ([2]; ref 65): 70 ± 0.6 nM | Kd ([2]; ref 66): 15 nM | Kd ([2]; ref 68): 50 nM | Ki ([2]; cross-linked microtubules): 27 ± 11 nM | Ki ([2]; ref 21): 31 nM | Ki ([2]; ref 67): 19 nM | Ki [3]: 22 nM | fluorescent microtubule phenotype [4]: enhanced the formation of long microtubule fibers

CO[C@H]1C(=O)[C@]2(C)[C@@H](OC)C[C@H]3OC[C@@]3(OC(C)=O)[C@H]2[C@H](OC(=O)c2ccccc2)[C@]2(O)C[C@H](OC(=O)[C@H](O)[C@@H](NC(=O)OC(C)(C)C)c3ccccc3)C(C)=C1C2(C)C [cabazitaxel]
Ki ([2]; ref 17): 7.4 ± 0.9 nM | Ki [3]: 6 nM

COc1cc2cc(c1Cl)N(C)C(=O)C[C@H](OC(=O)[C@H](C)N(C)C(C)=O)[C@]1(C)O[C@H]1[C@H](C)[C@@H]1C[C@@](O)(NC(=O)O1)[C@H](OC)/C=C/C=C(\C)C2 [maytansine]
cooperativity factor α [5]: 0.21

CC(=O)O[C@H]1C(=O)[C@@]2(C)[C@H]([C@H](OC(=O)c3ccccc3)[C@]3(O)C[C@H](O)C(C)=C1C3(C)C)[C@]1(OC(C)=O)CO[C@@H]1C[C@@H]2O [baccatin III]
Kd ([2]; ref 21): 6700 ± 2000 nM | Ki [3]: 17000 ± 3000 nM

C/C(=C\c1csc(C)n1)[C@@H]1C[C@@H]2O[C@]2(C)CCC[C@H](C)[C@H](O)[C@@H](C)C(=O)C(C)(C)[C@@H](O)CC(=O)N1 [ixabepilone]
Ki [3]: 10 nM | Ki [6]: 7.6 ± 1.6 nM

COc1cc2c(c(OC)c1OC)-c1ccc(OC)c(=O)cc1[C@@H](NC(C)=O)CC2 [colchicine]
IC50 at 48 h [7]: 20 ± 8 nM | fluorescent microtubule phenotype [4]: disrupted the microtubule network

CC[C@]1(O)C[C@@H]2CN(CCc3c([nH]c4ccccc34)[C@@](C(=O)OC)(c3cc4c(cc3OC)N(C)[C@H]3[C@@](O)(C(=O)OC)[C@H](OC(C)=O)[C@]5(CC)C=CCN6CC[C@]43[C@@H]65)C2)C1 [vinblastine]
cooperativity factor α [5]: 0.18 | Kd [8]: 190 to 1000 nM

CC(=O)O[C@@]12CO[C@@H]1C[C@H](O)[C@@]1(C)C(=O)[C@H](O)C3=C(C)[C@@H](OC(=O)[C@H](O)[C@@H](NC(=O)OC(C)(C)C)c4ccccc4)C[C@@](O)([C@@H](OC(=O)c4ccccc4)[C@H]21)C3(C)C [docetaxel]
Kd ([2]; ref 17): 6.8 ± 0.2 nM | Kd ([2]; ref 65): 25 ± 0.4 nM | Ki ([2]; cross-linked microtubules): 17 ± 6 nM | Ki [3]: 16 nM
